NF-kB neuron act = compounds increasing NF-kB expression in human neuronal cells; NF-kB reporter expression; stronger effect = higher value; fold change at 12.5 µM; 1.6% of 190,000 active; AID 1239; in the data active = fold change above about 3.3
FLuc inhib CS = Photinus pyralis luciferase inhibition counter-screen | 1.5% of 200,000 active | ATPLite firefly luciferase biochemical luminescence, 10 min | inhibition, % at 10 µM | P08659;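 active = inhibition above about 50% when tested at 10 µM, limit read from the data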
Target sequence (P08659 whole entry, looked up): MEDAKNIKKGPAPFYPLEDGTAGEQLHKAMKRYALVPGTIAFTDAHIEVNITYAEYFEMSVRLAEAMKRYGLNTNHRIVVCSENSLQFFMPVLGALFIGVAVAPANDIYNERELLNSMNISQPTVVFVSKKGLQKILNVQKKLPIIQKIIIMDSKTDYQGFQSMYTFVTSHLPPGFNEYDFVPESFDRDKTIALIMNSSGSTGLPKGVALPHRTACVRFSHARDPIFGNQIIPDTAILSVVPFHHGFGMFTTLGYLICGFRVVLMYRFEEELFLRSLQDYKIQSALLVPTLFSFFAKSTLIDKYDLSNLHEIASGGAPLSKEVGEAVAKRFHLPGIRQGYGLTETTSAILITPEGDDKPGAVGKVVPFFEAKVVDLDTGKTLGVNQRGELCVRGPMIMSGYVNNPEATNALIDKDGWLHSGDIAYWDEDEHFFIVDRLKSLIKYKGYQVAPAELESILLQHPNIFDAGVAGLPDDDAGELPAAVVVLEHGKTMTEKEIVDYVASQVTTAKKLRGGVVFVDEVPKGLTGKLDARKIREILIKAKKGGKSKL
PPC-1+TRAIL kill = PPC-1 cancer cell killing with TRAIL present; PPC-1 cells + TRAIL, ATPLite viability luminescence; cell killing (% activity), % at 4 µM or 5 µM; 0.41% of 220,000 active; AID 1443;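 active = cell killing above 50% in the first pass at 4 µM, then a duplicate retest at 5 µM averaging 50% or more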
FLuc act counter = firefly luciferase counter-screen for stimulation assays | P08659 | 200,000 tested, under 10 active | ATPlite luciferase biochemical, luminescence, 10 min; 0 = ATP-free wells, 1 = DMSO control | AID 1027 | activation factor at 10 µM;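 active = luciferase activation factor, scaled between plate controls, of at least 2 with compound at 10 µM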
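assay system = Luciferase/luciferin detection reagent, cell-free biochemical luciferase assay | also added = ATP substrate | times = 10 min post-reagent at room temperature | measured by = luminescence from luciferase reaction | measure = luciferase activation, seen as luminescence increase over controls | benchmarks = low control with PBS replacing ATP, high control enzyme plus ATP without compound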
APP 5'UTR act = APP 5'UTR luciferase reporter activation; SH-SY5Y APP 5'UTR luciferase reporter, luminescence; zero percent = DMSO vehicle wells; activation, % at 2 µM; 1% of 190,000 active;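 active = activation above a set limit, based on mean plus 3 SD of controls, cut at about 140% in these data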
TRAIL sens C8 = caspase-8 TRAIL sensitization; NB7+C8 cells + TRAIL, ATPlite viability luminescence; inhibition (viability loss, TRAIL sensitization), % at 10 µM; 1% of 360,000 active; AID 624354;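 active = compounds causing at least 50% loss of cell viability in the single-dose screen, relative to plate controls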
PPC-1 tox = PPC-1 cell cytotoxicity; shares compounds with PPC-1+TRAIL kill; cytotoxicity, % at 5 µM; 50% of 1,200 active; PPC-1 viability, ATPlite luminescence, overnight;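 active = reconfirmed compounds whose average cytotoxicity reaches 50% or more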
A number is an active result; i = inactive; nt = no result given. Most compounds without a hit are left out; they make up all but 2.2% or so of the library.

SMILES | NF-kB neuron act | FLuc inhib CS | PPC-1+TRAIL kill | FLuc act counter | APP 5'UTR act | TRAIL sens C8 | PPC-1 tox
COCc1cc(/C=N\NC(=O)Cc2ccc(OC)cc2)ccc1OC | i | i | i | i | i | i | nt
O=C(NCCCN1CCCC1=O)c1cccc(NS(=O)(=O)c2ccc(Br)cc2)c1 | nt | nt | nt | nt | nt | i | nt
Cc1cccc(OCCC(=O)Nc2ccc(C)c(S(=O)(=O)N3CCCCC3)c2)c1 | i | i | i | i | i | i | nt
O=C(CSc1nccn1Cc1ccco1)Nc1ccccc1 | nt | nt | nt | nt | nt | i | nt
Cc1ccccc1N1CCN(c2ccccc2NC(=O)/C=C\C(=O)O)CC1 | nt | nt | nt | nt | nt | i | nt
Fc1cccc(-c2csc(-c3ccno3)n2)c1 | nt | nt | i | nt | nt | i | nt
CC(C)Cc1cc(C(=O)Nc2ccc(Br)cc2)no1 | nt | nt | i | nt | nt | i | nt
CCN1CCN(Cc2ccc(NC(=O)c3ccc(C)c(NC(=O)c4ccc5n[nH]nc5c4)c3)cc2C(F)(F)F)CC1 | nt | nt | i | nt | nt | i | nt
O=C(Nc1ccc(N2CCOCC2)cc1N1CCOCC1)c1cccs1 | i | i | i | i | i | i | nt
CC(C)Cc1cc(C(=O)Nc2cccc(O)c2)no1 | nt | nt | 63 | nt | nt | 64 | 61
COc1ccccc1N1CCN(C2CCCN(C(=O)CCc3c(C)noc3C)C2)CC1 (stereo unspecified) | nt | nt | nt | nt | nt | i | nt
O=C(Nc1ccccn1)c1ccc2ccccc2n1 | 5.9 | 84 | i | i | 141 | 55 | 52
CCn1cc(-c2cc(C(=O)O)c3ccccc3n2)cn1 | i | 82.6 | 51.3 | i | i | 62.4 | 54.8
Cc1nc(N2CCN(S(=O)(=O)c3ccccc3C#N)CC2)c2c(-c3cccs3)csc2n1 | i | i | i | i | i | i | nt
CN1C[C@@H]2[C@@H]3C(=O)N(Cc4ccccc4)C(=O)[C@@H]3[C@](C)(C1=O)N2C(=O)c1ccccc1 | nt | nt | nt | nt | nt | i | nt
Cc1cc2nc3ccc(=[N+](C)C)cc-3sc2cc1N | nt | nt | 71.5 | nt | nt | 51.2 | 71.9
COc1ccc2nc(Cl)c(/C=N/Nc3ccccn3)cc2c1 | i | 79 | 66 | i | i | 67 | 65
O=C(O)c1c2c(nc3ccccc13)/C(=C/c1ccc(O)cc1)CC2 | i | 96 | i | i | i | 58 | i
CC(C)CC1NC(=S)N(Cc2ccccc2)C1=O (stereo unspecified) | i | i | i | i | i | i | nt
CCc1ccccc1NC(=S)N(CCN1CCCCC1)Cc1ccco1 | i | i | i | i | i | i | nt
COc1ccc2nc(/N=C\N(C)C)sc2c1 | i | i | i | i | i | i | nt
CCCCN(C)S(=O)(=O)c1c(C)[nH]c(=O)[nH]c1=O | i | i | i | i | i | i | i
O=c1[nH]cnc(O)c1C(c1ccc([N+](=O)[O-])cc1)c1c(O)nc[nH]c1=O | nt | nt | nt | nt | nt | i | nt
CCCOc1ccc(/C=N/NC(=O)CSCc2ccc([N+](=O)[O-])cc2)cc1OCC | i | i | i | i | i | i | nt
COc1ccc(NC(=S)c2ccccc2)cc1 | i | i | i | i | i | i | nt
SMILES | NF-kB neuron act | FLuc inhib CS | PPC-1+TRAIL kill | FLuc act counter | APP 5'UTR act | TRAIL sens C8 | PPC-1 tox
O=C(NCc1ccccn1)c1cc(-c2ccc(-c3ccccc3)cc2)nc2ccccc12 | i | 88 | 61 | i | i | 82 | 61
COc1ccc(-c2nsc3c(N4CCCCC4C)ncnc23)cc1 (stereo unspecified) | i | 91 | 77 | i | i | 78 | 79
O=C(Cc1ccccc1)Nc1cc2c(cc1Cl)OCCCO2 | nt | nt | nt | nt | nt | i | nt
CCOC(=O)[C@]12CCCC=C1N(Cc1cccc3ccccc13)C(=O)[C@H](CC(=O)NCCCOC)C2 | nt | nt | nt | nt | nt | i | nt
CCC(C)(C)c1ccc(OCCN2C(=O)NC(C)(C)C2=O)cc1 | i | i | i | i | nt | i | nt
CCOc1cc(C(=S)N2CCN(C)CC2)ccc1OCC(=O)N1CCOCC1 | i | i | i | i | i | i | i
O=C(NC12CC3CC(CC(C3)C1)C2)C1CCCN1C(=O)Nc1ccccc1 (stereo unspecified) | nt | nt | nt | nt | nt | i | nt
CCCCCn1c(=O)[nH]c2cc(C(=O)NCCCN3CCCCC3CC)ccc2c1=O (stereo unspecified) | nt | nt | nt | nt | nt | i | nt
COc1cccc(-c2nnn(CC(=O)Nc3cc(OC)c(NC(=O)c4ccco4)cc3OC)n2)c1 | i | i | i | i | i | i | i
Cc1ccc2oc(/N=C(\N)NC(=O)C(C)(C)C)nc2c1 | nt | nt | 83.2 | nt | nt | 86.3 | 83.1
Cc1ccc(S(=O)(=O)Nc2cccc(C(=O)N3CCCC3)c2)cc1F | nt | nt | nt | nt | nt | i | nt
CCc1ccccc1N(CC(=O)Nc1cccc(N(C)S(C)(=O)=O)c1)S(C)(=O)=O | i | i | i | i | i | i | i
